# Source: the EternaBench riboswitch data
# System: MS2 coat protein
# Experiment: apparent Kd, MS2 coat protein; higher = weaker binding; RNA-MaP array; FMN 200 µM where present
# Procedure, shortened: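 Designs were transcribed by stalled E. coli RNA polymerase on Illumina sequencing-chip clusters. They were titrated with SNAP-549-labelled MS2 coat protein from 0.7 or 1.5 nM, doubling to 3 µM, in 100 mM Tris-HCl pH 7.5, 80 mM KCl, 4 mM MgCl2, BSA, DTT, yeast tRNA and Tween-20, without and then with constant ligand. The apparent Kd is the median of filtered per-cluster fits after normalisation of green signal to red-channel RNA signal and control-cluster median Fmax.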
# [1] = designed as: OFF switch for flavin mononucleotide, no ligand
# [2] = ligand present: flavin mononucleotide, designed as: OFF switch for flavin mononucleotide
# [3] = designed as: ON switch for flavin mononucleotide, no ligand
# [4] = ligand present: flavin mononucleotide, designed as: ON switch for flavin mononucleotide
Sequence,apparent Kd [1] [nM],apparent Kd [2] [nM],apparent Kd [3] [nM],apparent Kd [4] [nM]
CUGAUGUUAGGAUAUCAGGCGCCCGCCACUAGCAGGGCGCAUGAGAAGGGACAUGAGGAUCACCCAUGUAGUAA,31.6,54.5,,
CGUUUUCACAUUUUAGUGUUUUAUACAGAAGGCCAUACACAUGAGGAUCACCCAUGUCAGGAAUUGGAGGAUAUGUUAUUGACG,,,5.92,4.85
GUGAGUAGUCAGGAUAUGCUGUACAAAAGUACAGCAGAAGGGAUUACAUGAGGAUCACCCAUGUUUACCUCAUG,574,884,,
AAUCUGUAGCAGAAGGUCAUUUUUAUAAAUAAACUGGUGACAUGAGGAUCACCCAUGUAAACGUUGAAGGAUAUGCAUUCUAUU,44.9,52.5,,
AAGAAACAUGAGGAUCACCCAUGUAGAAAUAUGGGAGGAUAUACGAGGACGAAAGUCAAAGUAGAAGGCCUAAGAA,,,56.9,27.4
CAUGACGAAGGAUAUACAUGAGGAUCACCCAUGUGGUCAUGGAAUUACGUGUUCUCGCGUAGAAGGUUGUAGAG,11.3,12.8,,
CAGUACUGAGGAUAUACAUGAGGAUCACCCAUGUAUCCUAGCUAGGAAACUAGCAAAUGUAGAAGGCAGUACUG,62.5,458,,
UGGUACAUGGGAGGAUAUGGGUUGUUAACAUGAGGAUCACCCAUGUUAUGCCGAAAGGCAAAGAACUAGAAGGCCCAUGUACCU,,,21.9,16.4
UGAUUUCAUGUAGGAUAUGCAUGGCGAAGCUACGCAGAAGGACAUGAGGAUCACCCAUGUUUUAGCGUCUGAGUAUAGAUUCUA,140,158,,
AGCUAGUCAGGAUAUACGAACAUGUCAAAAGACGUGAAAGGACAUGAGGAUCACCCAUGUAGAAGGGACUAGCA,21.4,46.9,,
GUGACGAUGUAAGGAUAUGCUGAGGAAUACUCAGCAGAAGGUACAUGAGGAUCACCCAUGUAAAUAAUAAGAAAUAAACGUCAC,16,24.9,,
UUAGAUUAUUGAGGAUAUGGUUAUUUUUAUUAACCAGAAGGCAAACUCAACAUGAGGAUCACCCAUGUAUAAAGGGUAUUAGUU,84.9,82.7,,
AGACAUGUCCGAGGAUAUCUGGAAACAUUUCCAAGAGAAGGCGGACAUGAGGAUCACCCAUGUCUCUCCUCAUCAAAUCCAAGU,10.7,90.9,,
AAGAAGUGAGGAUAUACGCGAACAAAAAAAAAAAAGAAAGCGUAGAAGGCACAUGAGGAUCACCCAUGUCCAAA,27.2,36.3,,
GGCGUUCGCACAGGAUAUGCAUUAGACAUGAGGAUCACCCAUGUAGGCUAAGCAGAAGGGUGGGUGUGUCUAAGGAAAUUCUUC,,,172,42.4
AAGGAUAGAGGAUAUACAUAGAUACAGAUUCAUGUAAUCCUACAUGAGGAUCACCCAUGUAGAAGGCUAUCCUA,15.8,58.3,,
UGUUGUAUUACAGGAUAUCUAGUAUUUUUAUUUAGAGAAGGGUAUUCACAUGAGGAUCACCCAUGUAUAUACGAGGAAGUUGUG,,,34.3,38.8
CAGCGAAAGUAGAAGGCAGUACUGAUACAGUACUGAGGAUAUACAUGAGGAUCACCCAUGUCCUUCAGCUGGAAAUAAAUAAAA,5.9,50.9,,
AAAUUCCUCACAGGAUAUCCUACAUGAGGAUCACCCAUGUACUAACUGAGCGAAUUGCAACAAAAGGAGAAGGGUGAGGUGAAG,,,31.5,6.35
UUAUCUUGUCAAGGAUAUGUUGUAUUGAUCUGAAAACAUGAGGAUCACCCAUGUAUACGGUGGGAACAGAAGGUGAAUGUAGAA,,721,,
